UPR XBP1 act – activators of adaptive XBP1 UPR arm, primary screen, cell-based, CHO-XBP1 luciferase reporter, luminescence, uHTS; actives 0.33% (n = 330,000); activation, % at 20 µM; AID 463104, 2010; IRE1-XBP1 UPR activation; percent of tunicamycin response, DMSO as zero;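 active means versus positive control, 20 µM dose yields 30% or more activation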
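Signal: luciferase luminescence; Assay system: CHO-XBP1 luciferase reporter cells; Amount: one thousand reporter cells per well; Dosing: 20 µM single concentration, DMSO 1%; Benchmarks: high control tunicamycin 10 µg/mL final, low control DMSO vehicle only; Schedule: 6 h compound exposure at 37 °C, 5% CO2; Evaluation: percent activation relative to tunicamycin reference.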
Lipid droplet – inhibitors of hepatocyte lipid droplet formation, primary screen, imaging, high-throughput imaging, BODIPY stain. AML12 mouse hepatocytes, oleate lipid droplets. actives 0.4% (n = 240,000). inhibition, % at 6.5 µM. AID 1656, 2009;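 active means lipid droplet intensity inhibited by at least 50%, with more than 500 cells counted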
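Assay system: AML12 hepatocytes (mouse) / Also added: 100 µM oleic acid challenge / Times: overnight treatment with compound plus oleate / Detection: high-content imaging of BODIPY-stained droplets and DAPI nuclei / Evaluation: % inhibition of lipid droplet signal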
ANO1 activ – TMEM16A chloride channel activators or potentiators, primary screen, cell-based, HTS; Anoctamin-1 (Mus musculus), Q8BHY3; HEK293 TMEM16A/YFP-H148Q/I152L, iodide quench fluorescence; hits give low values; B-score at 10 µM; actives 0.3% (n = 340,000);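 active means fluorescence-ratio B-score plate-corrected deviation score at least 3 library SD below zero, with starting fluorescence score within 5 deviations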;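 further: channel opened by trigger with iodide after compound preincubation; score built on the fluorescence ratio of max minus min over baseline; more negative score means more quench and so TMEM16A activation or potentiation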
CHOP UPR activ – activators of apoptotic CHOP UPR arm, primary screen, cell-based, CHO-CHOP luciferase reporter, luminescence, uHTS | UPR activation; percent of tunicamycin response over DMSO baseline | activation, % at 10 µM | actives 0.34% (n = 330,000) | AID 449763, 2010;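 active means at 10 µM dose, activation of 40% or more, normalized to positive control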
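System: CHO-CHOP luciferase reporter cell line; amount: 500 cells/well; buffer or medium: F12 medium containing 10% fetal bovine serum; incubation: 6 h compound exposure at 37 °C after overnight seeding; measured by: luciferase luminescence after 10 min with Steady-Glo reagent; evaluation: % reporter activation, DMSO baseline versus tunicamycin full activation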
TMEM16A inh – TMEM16A chloride channel inhibitors, primary screen, cell-based, HTS; Anoctamin-1 (Mus musculus), Q8BHY3; HEK293 TMEM16A/YFP iodide influx fluorescence, ionomycin; normalized B-score (activity score, 25-100; higher = stronger inhibition) at 10 µM; actives 1.2% (n = 310,000); AID 588511, 2011;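 active means ratio plate-corrected score three or more library SD toward inhibition, starting fluorescence score within five deviations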;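 further: score derived from kinetic fluorescence span divided by baseline fluorescence per well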
CHOP inh – inhibitors of CHOP promoter induction, primary screen, cell-based, unfolded protein response, luciferase reporter; CHO-K1 CHOP-promoter luciferase, tunicamycin-induced, 15-18 h; inhibition, % at 10 µM; actives 3.8% (n = 220,000);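 active means compounds that reduced the stress-induced luciferase reporter signal by more than about 70% of percent inhibition, limit read from the data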
Large screens that a line does not name were inactive. Only some compounds are listed: those with a hit (about 4.2% of all), similar ones and a draw of the others.

OC1(c2cccc(C(F)(F)F)c2)CCN(c2ncnc3c2[nH]c2ccccc23)CC1	TMEM16A inh 100, CHOP inh 71 (no result: Lipid droplet)
O=C(NCCCl)NNc1c(Cl)cc(Cl)cc1Cl	none
O=C(Nc1sc2c(c1C(=O)NC1CC1)CCCCCC2)c1ccco1	CHOP inh 96
COc1cccc(COc2cc3ccccc3nc2C)c1	TMEM16A inh 25 (no result: Lipid droplet)
N#Cc1cnc2c(-c3ccccc3)c(-c3ccccc3)nn2c1N	CHOP inh 77.8
COc1ccc(Cn2c(=O)c3c(nc(NCCO)n3C)n(C)c2=O)cc1	none (no result: Lipid droplet)
Brc1ccc(N=Nc2ccc3ccccc3n2)cc1	CHOP inh 91
CCOc1ccc(-n2c(N)c(-c3nc4ccccc4[nH]3)sc2=S)cc1	CHOP inh 80.6
CCOC(=O)Nc1sc2c(c1C(N)=O)CCC(C)C2 (stereo not given)	none
Cc1sc(N(C(=O)CCc2ccccc2)c2ccc(C(=O)O)cc2)nc1-c1ccccc1	TMEM16A inh 25
CCN(CC)S(=O)(=O)c1cc(NC(=O)CNc2cccc(S(=O)(=O)N3CCCC3)c2)ccc1C	TMEM16A inh 100 (no result: Lipid droplet, CHOP inh)
COc1ccc(NC(=O)CCOc2cc(C)ccc2C)cc1S(=O)(=O)N1CCCCC1	none (no result: Lipid droplet, TMEM16A inh, CHOP inh)
CCC(=O)NC(c1ccccc1)c1c(O)ccc2ccccc12 (stereo not given)	none (no result: CHOP inh)
C#CCOCCOCCOCCNc1nc(N2CCN(C(=O)CCCCCCCCCCNC(=O)[C@H]([C@@H](C)CC)n3cc(CCCCN=C(N)N)nn3)CC2)nc(N2CCN(C(=O)CCCCCCCCCCNC(=O)[C@H](CCCCN)n3cc(C[C@@H](C)CC)nn3)CC2)n1	UPR XBP1 act 39 (no result: Lipid droplet, ANO1 activ, CHOP inh)
COCCCNc1nc2c(c(=O)n(Cc3ccc(F)cc3)c(=O)n2C)n1C	none (no result: CHOP inh)
COc1ccc(S(=O)(=O)N2CCCCCC2)cc1C(=O)OCC(=O)NC(C)(C)C	ANO1 activ -4.7
CC1=Nc2cc([N+](=O)[O-])ccc2NC(C)(C)C1	none
COc1cc2cc(C(c3nnnn3C3CCCCC3)N(C)C3CCCCC3)c(=O)[nH]c2cc1OC (stereo not given)	CHOP inh 84 (no result: ANO1 activ)
COc1ccc(N2CCN(S(=O)(=O)CCNC(=O)/C=C/c3ccc4c(c3)OCO4)CC2)cc1	none (no result: Lipid droplet, CHOP inh)
COc1ccccc1CNC(=O)CCCC(=O)n1ncc2cc(C)ccc21	none (no result: CHOP inh)
CCCCN(CCCC)S(=O)(=O)c1ccc(NS(=O)(=O)c2ccc(NC(C)=O)cc2)cc1	CHOP inh 93.0
CCN(c1ccccc1)S(=O)(=O)c1ccc(NCC2COc3ccccc3O2)nc1 (stereo not given)	CHOP inh 85 (no result: Lipid droplet)
O=C1c2cc(O)cc(O)c2C(=O)c2c1cc(O)c([C@@H](CO)CCO)c2O	none (no result: Lipid droplet, CHOP inh)
COc1ccccc1CNC(=O)C1CCN(S(=O)(=O)c2ccc(-n3cnnn3)cc2)CC1	none (no result: CHOP inh)
Cc1ccc2c(c1)c1c(n2CC(O)CNC2CCCCC2)CCCC1 (stereo not given)	CHOP inh 94
CCc1ccn2cc(-c3cc(-c4ccccc4)no3)nc2c1	CHOP inh 77 (no result: Lipid droplet)
CCCC(=O)OCCNc1cc(SCc2ccco2)c2nonc2c1[N+](=O)[O-]	none
Cc1ccc(N/N=C(\C#N)C(N)=S)cc1C	TMEM16A inh 100
c1cc(C(c2nnnn2C2CCCCC2)N2CCN3CCCC3C2)ccn1 (stereo not given)	none
O=C(Nc1ccc(F)cc1)C1C2CCC3C(CCC21)C3(Cl)Cl (stereo not given)	none
O=C(NCc1n[nH]c(=S)n1-c1ccc(F)cc1)c1ccc(S(=O)(=O)N2CCOCC2)cc1	CHOP inh 81.9
CCCC(c1nnnn1C(C)(C)CC)N(Cc1ccco1)Cc1cc2ccc(OC)cc2[nH]c1=O (stereo not given)	CHOP inh 91 (no result: UPR XBP1 act, CHOP UPR activ, TMEM16A inh)
Cn1c(/C=C/c2ccc(Cl)cc2)nc2ccccc2c1=O	none (no result: CHOP inh)
CN(CC(=O)Nc1ccc(F)c(F)c1F)C(=O)C1CCCCC1	none (no result: Lipid droplet, TMEM16A inh, CHOP inh)
COc1ccc(C=C2SC(=O)NC2=O)cc1OC	none (no result: UPR XBP1 act, Lipid droplet, CHOP UPR activ, TMEM16A inh, CHOP inh)
COc1ccc(C(=O)Nc2nc(-c3cccs3)c(NC(C)=O)s2)cc1	none
COc1ccc(C2=NN(CC(=O)NCC(OC)OC)C(=O)CC2)cc1	none (no result: CHOP inh)
Cc1cc(C)cc(OCC(=O)Nc2ccccc2N2CCCCC2)c1	CHOP inh 86 (no result: ANO1 activ)
Cc1cccc(C)c1OCC(=O)N(Cc1ccc(Cl)cc1)C1CCS(=O)(=O)C1 (stereo not given)	none (no result: CHOP inh)

Source: PubChem (several laboratories)
